Experimental data from ChEMBL document CHEMBL1156501, “Ibogaine, a noncompetitive inhibitor of serotonin transport, acts by stabilizing the cytoplasm-facing state of the transporter” (J Biol Chem, 2007).
Calls of active or inactive are those of the source. No cut-off for these calls is given here.

Assays:
[1] = species: Rattus norvegicus; test: Inhibition of 2-(aminoethyl)methanethiosulphonate hydrobromide-induced inactivation of rat SERT S277 mutant assessed as drug level causing half maximal protection from inactivation
Outline: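 Membranes from HeLa cells expressing rat SERT S277C were treated with 50 μM MTSEA plus graded cocaine, ibogaine or 5-HT. After washing, residual [125I]β-CIT binding was measured. The drug concentration giving half-maximal protection from or potentiation of inactivation was fitted by nonlinear regression.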

[2] = species: Rattus norvegicus; test: Effect on 2-(aminoethyl)methanethiosulphonate hydrobromide-induced inactivation of rat SERT X5C mutant
Outline: (§1)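 Membranes from HeLa cells expressing rat SERT X5C or K279C (X5C background) were treated with 2 mM MTSEA plus graded ibogaine. Membranes were washed free of MTSEA and ibogaine, then residual binding was measured with 0.1 nM [125I]β-CIT for 1.5 h at room temperature.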

[3] = species: Rattus norvegicus; test: Effect on 2-(aminoethyl)methanethiosulphonate hydrobromide-induced inactivation of rat SERT K279 mutant; outline: as §1
[4] = tested on: Sodium-dependent serotonin transporter (Rattus norvegicus), P31652 [G273C]; test: Effect on 2-(aminoethyl)methanethiosulphonate hydrobromide-induced inactivation of rat SERT G273C mutant assessed as increase in rate constant for inactivation
Outline: (§2)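 Membranes from HeLa cells expressing rat SERT cysteine mutants were filter-bound and treated for 10 min with a range of MTSEA concentrations plus 10 μM ibogaine, 5-HT or cocaine. After washing, residual 0.1 nM [125I]β-CIT binding was measured. The MTSEA concentration giving half-maximal inactivation was used to calculate the inactivation rate constant.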

[5] = tested on: Sodium-dependent serotonin transporter (Rattus norvegicus), P31652 [S277C]; test: Effect on 2-(aminoethyl)methanethiosulphonate hydrobromide-induced inactivation of rat SERT S277C mutant assessed as increase in rate constant for inactivation; outline: as §2
[6] = tested on: Sodium-dependent serotonin transporter (Rattus norvegicus), P31652 [V281C]; test: Effect on 2-(aminoethyl)methanethiosulphonate hydrobromide-induced inactivation of rat SERT V281C mutant assessed as increase in rate constant for inactivation; outline: as §2
[7] = tested on: Sodium-dependent serotonin transporter (Rattus norvegicus), P31652 [T284C]; test: Effect on 2-(aminoethyl)methanethiosulphonate hydrobromide-induced inactivation of rat SERT T284C mutant assessed as increase in rate constant for inactivation; outline: as §2
[8] = tested on: Sodium-dependent serotonin transporter (Rattus norvegicus), P31652 [K272C]; test: Effect on 2-(aminoethyl)methanethiosulphonate hydrobromide-induced inactivation of rat SERT K272C mutant assessed as increase in rate constant for inactivation; outline: as §2
[9] = tested on: Sodium-dependent serotonin transporter (Rattus norvegicus), P31652 [T276C]; test: Effect on 2-(aminoethyl)methanethiosulphonate hydrobromide-induced inactivation of rat SERT T276C mutant assessed as increase in rate constant for inactivation; outline: as §2
[10] = species: Rattus norvegicus; test: Effect on 2-(aminoethyl)methanethiosulphonate hydrobromide-induced inactivation of rat SERT […] mutant assessed as increase in rate constant for inactivation; outline: as §2
[11] = tested on: Sodium-dependent serotonin transporter (Rattus norvegicus), P31652 [Y107C]; test: Effect on 2-(aminoethyl)methanethiosulphonate hydrobromide-induced inactivation of rat SERT Y107C mutant assessed as increase in rate constant for inactivation; outline: as §2
[12] = tested on: Sodium-dependent serotonin transporter (Rattus norvegicus), P31652 [S404C]; test: Effect on 2-(aminoethyl)methanethiosulphonate hydrobromide-induced inactivation of rat SERT S404C mutant assessed as increase in rate constant for inactivation; outline: as §2
[13] = biological target: T1, Sodium-dependent serotonin transporter (Homo sapiens, UniProt P31645); test: Displacement of [125I]beta-CIT from human SERT in human platelet membrane in presence of 5 uM ibogaine; type: cell membranes
[14] = biological target: T1, Sodium-dependent serotonin transporter
[15] = biological target: T2, Sodium-dependent serotonin transporter (Rattus norvegicus, UniProt P31652); test: Inhibition of [3H]5HT uptake at rat SERT expressed in HeLa cells; type: cell-based
[16] = biological target: T2, Sodium-dependent serotonin transporter; test: Displacement of [125I]beta-CIT from rat SERT expressed in HeLa cells; type: cell-based
[17] = compound: CC[C@H]1C[C@H]2C[C@H]3c4[nH]c5ccc(OC)cc5c4CCN(C2)[C@@H]13; test: (§3) Inhibition of [3H]5HT transport at rat SERT expressed in pig LLC-PK1 cells at 5 uM; type: cell-based
Outline: (§4)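 LLC-PK1 cells stably expressing rat SERT were grown as monolayers. Uptake of [3H]5-HT at varied concentrations was measured for 5 min with or without 5 μM ibogaine. Nonspecific uptake was defined with 100 μM cocaine. Km and Vmax were fitted, with an Eadie-Hofstee plot also shown.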

[18] = compound: COC(=O)[C@H]1[C@@H](OC(=O)c2ccccc2)C[C@@H]2CC[C@H]1N2C; test: as §3; type: cell-based; outline: as §4

T1 sequence (P31645 whole entry): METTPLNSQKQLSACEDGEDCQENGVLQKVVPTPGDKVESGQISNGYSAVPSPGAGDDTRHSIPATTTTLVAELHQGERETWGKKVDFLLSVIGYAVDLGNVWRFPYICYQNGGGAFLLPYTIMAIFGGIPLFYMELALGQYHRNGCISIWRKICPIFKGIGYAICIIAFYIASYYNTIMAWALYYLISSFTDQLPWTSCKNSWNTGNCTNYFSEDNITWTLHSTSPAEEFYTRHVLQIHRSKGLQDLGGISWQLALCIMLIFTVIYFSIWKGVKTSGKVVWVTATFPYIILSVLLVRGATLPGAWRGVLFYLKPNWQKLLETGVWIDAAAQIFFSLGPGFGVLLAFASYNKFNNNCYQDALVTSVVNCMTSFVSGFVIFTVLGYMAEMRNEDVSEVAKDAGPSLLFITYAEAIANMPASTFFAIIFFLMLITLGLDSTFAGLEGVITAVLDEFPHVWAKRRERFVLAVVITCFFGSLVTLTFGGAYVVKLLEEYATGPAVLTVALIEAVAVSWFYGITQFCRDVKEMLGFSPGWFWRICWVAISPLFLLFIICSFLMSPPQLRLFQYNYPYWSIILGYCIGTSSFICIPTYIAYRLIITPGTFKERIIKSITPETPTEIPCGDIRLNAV

Molecule	Activity [1] [µM]	Activity [4]	Activity [5]	Activity [6]	Activity [7]	Activity [8]	Activity [9]	Activity [10]	Activity [11]	Activity [12]	further results
CC[C@H]1C[C@H]2C[C@H]3c4[nH]c5ccc(OC)cc5c4CCN(C2)[C@@H]13	0.98	Active	Active	Active	Active	Active	Active	Active	Active	Active	Activity [2]: inactive; Activity [3]: inactive
NCCc1c[nH]c2ccc(O)cc12	0.68	Active	Active	Active	inactive	Active	Active	Active	Active	Active	–
COC(=O)[C@H]1[C@@H](OC(=O)c2ccccc2)C[C@@H]2CC[C@H]1N2C	0.58	–	–	–	–	–	–	–	–	–	–
COC(=O)[C@H]1[C@@H](c2ccc(I)cc2)C[C@@H]2CC[C@H]1N2C	–	–	–	–	–	–	–	–	–	–	Kd [13]: 2.82 nM; Kd [14]: 0.88 nM
CC[C@H]1C[C@@H]2C[C@H]3c4[nH]c5ccc(OC)cc5c4CCN(C2)[C@@H]13 [IBOGAINE]	–	–	–	–	–	–	–	–	–	–	IC50 [15]: 6300 nM; IC50 [16]: 2500 nM
Sodium-dependent serotonin transporter (Rattus norvegicus), P31652 (protein) METTPLNSQKVLSECKDREDCQENGVLQKGVPTTADRAEPSQISNGYSAVPSTSAGDEASHSIPAATTTLVAEIRQGERETWGKKMDFLLSVIGYAVDLGNIWRFPYICYQNGGGAFLLPYTIMAIFGGIPLFYMELALGQYHRNGCISIWRKICPIFKGIGYAICIIAFYIASYYNTIIAWALYYLISSLTDRLPWTSCTNSWNTGNCTNYFAQDNITWTLHSTSPAEEFYLRHVLQIHQSKGLQDLGTISWQLTLCIVLIFTVIYFSIWKGVKTSGKVVWVTATFPYIVLSVLLVRGATLPGAWRGVVFYLKPNWQKLLETGVWVDAAAQIFFSLGPGFGVLLAFASYNKFNNNCYQDALVTSVVNCMTSFVSGFVIFTVLGYMAEMRNEDVSEVAKDAGPSLLFITYAEAIANMPASTFFAIIFFLMLITLGLDSTFAGLEGVITAVLDEFPHIWAKRREWFVLIVVITCVLGSLLTLTSGGAYVVTLLEEYATGPAVLTVALIEAVAVSWFYGITQFCSDVKEMLGFSPGWFWRICWVAISPLFLLFIICSFLMSPPQLRLFQYNYPHWSIVLGYCIGMSSVICIPTYIIYRLISTPGTLKERIIKSITPETPTEIPCGDIRMNAV	–	–	–	–	–	–	–	–	–	–	Km [17]: 0.17 µM; Vmax [17]: 14 pmol/min/mg; Km [18]: 0.2 µM; Vmax [18]: 35.7 pmol/min/mg
